# Data taken from the EternaBench riboswitch data.
# Tested on: MS2 coat protein
# Assay: apparent Kd, MS2 coat protein; higher = weaker binding; RNA-MaP array; tryptophan 2.4 mM where present
# In short: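 Apparent Kd: the median of filtered binding-curve fits from single clusters. Designs were transcribed on Illumina sequencing-chip clusters by stalled E. coli RNA polymerase and titrated with SNAP-549-labelled MS2 coat protein from 0.7 or 1.5 nM, doubling to 3 µM, in 100 mM Tris-HCl pH 7.5, 80 mM KCl, 4 mM MgCl2, BSA, DTT, yeast tRNA and Tween-20. Each series ran without and then with constant ligand, and green signal was normalised to red-channel RNA signal and control-cluster median Fmax.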
# [1] = designed as: OFF switch for tryptophan, no ligand
# [2] = ligand present: tryptophan, designed as: OFF switch for tryptophan
# [3] = designed as: ON switch for tryptophan, no ligand
# [4] = ligand present: tryptophan, designed as: ON switch for tryptophan
Sequence,apparent Kd [1],apparent Kd [2],apparent Kd [3],apparent Kd [4]
UAUAUAUACUCGGCCGCCACUGAGAGAGUCAUGUAAACAUGAGGAUCACCCAUGUAAUAUAUAUACAGGACCGGGAGUAUAUUAA,15.7 nM,13.8 nM,–,–
UGACAGAUAACCGCUGGUGCUCUCGAGUUGCGAGGACCGGUACGGCCGCCACUCGACAACAUGAGGAUCACCCAUGUUGCGGGUC,102 nM,49.8 nM,–,–
UGGUACUAGGCGGCCGCCACUGGGUGAUACAUGAGGAUCACCCAUGUUUAAUGCCGAGAGGCAACUAGGACCGGGCCUAGUACAU,–,–,150 nM,689 nM
UGUCAGCGAAAGUUGACAUGUCUUACCGGUCGAGGACCGGUACGGCCGCCACUCGAUCUCUCGCACAUGAGGAUCACCCAUGUUG,–,–,21.4 nM,15.1 nM
UGUCGUAGACAUGAGGAUCACCCAUGUCCACGAGGACCGGUACGGCCGCCACUCGGGAUAUAAACCGUUACGGGUGGGUGGUGUU,18.8 nM,37.3 nM,–,–
UUACCGUAAGGUAUACCGGUCCACAAUAAUCGAGGACCGGUACGGCCGCCACUCGAUGUGUGAUCACAUGAGGAUCACCCAUGUA,–,–,265 nM,379 nM
UUAUAAGUACCGGUCCUCAGAUCCUCAUGACGAGGACCGGUACGGCCGCCACUCGAAACAUGAGGAUCACCCAUGUAAUAACAUC,19.6 nM,20.7 nM,–,–
UUUAUAUAGACGGCCGCCACUGGAAUUAAUACAUGAGGAUCACCCAUGUAUAGAGAAUAAUAAUACAGGACCGGGUCUUCAUGAU,–,–,29.4 nM,12 nM
UUUGGCGGCGAUCUGGGUUUACCAGAUCGGCGAGGACCGGUACGGCCGCCACUCGUGUUUCUUUGACAUGAGGAUCACCCAUGUA,–,–,62.5 nM,39.1 nM
